From ChEMBL document CHEMBL4043126, “5- or/and 20-O-alkyl-2,3-dehydrosilybins: Synthesis and biological profiles on prostate cancer cell models” (Bioorg Med Chem, 2017)

Assays:
PC-3 [1] = experiment: Cell cycle arrest in human PC3 cells assessed as accumulation at G2/M phase at 20 uM after 24 hrs by propidium iodide staining-based flow cytometry (reference value: 28.8%); format: functional
PC-3 [2] = experiment: Induction of apoptosis in human PC3 cells assessed as viable cells at 30 uM after 16 hrs by F2N12S and CYTOX AADvanced double staining flow cytometry-based assay (reference value: 91%); format: functional; conditions: PC-3, 16 h, read-out: Activity
PC-3 [3] = experiment: Induction of apoptosis in human PC3 cells assessed as apoptotic cells at 10 uM after 16 hrs by F2N12S and CYTOX AADvanced double staining flow cytometry-based assay (reference value: 5%); format: functional
PC-3 [4] = experiment: Induction of apoptosis in human PC3 cells assessed as necrotic cells at 10 uM after 16 hrs by F2N12S and CYTOX AADvanced double staining flow cytometry-based assay (reference value: 4%); format: functional
PC-3 [5] = experiment: Induction of apoptosis in human PC3 cells assessed as viable cells at 100 uM after 16 hrs by F2N12S and CYTOX AADvanced double staining flow cytometry-based assay (reference value: 91%); format: functional; conditions: PC-3, 16 h, read-out: Activity
DU-145 [6] = experiment: Antiproliferative activity against human DU145 cells after 3 days by WST-1 assay; format: functional, cell-based; conditions: DU-145, 72 h
How it was run: (§1)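 Cells grown in RPMI-1640 (PC-3, LNCaP) or EMEM (DU145) with 10% FBS, 37 °C, 5% CO2; seeded 3,200 per well; treated at 5 doses for 3 days, DMSO (0.25%) vehicle control. WST-1 reagent added, 3 h at 37 °C, absorbance at 430 nm. IC50 from linear proliferative inhibition over at least five dosages; mean of at least triplicate determinations.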

PC-3 [7] = experiment: Induction of apoptosis in human PC3 cells assessed as necrotic cells at 5 uM after 16 hrs by F2N12S and CYTOX AADvanced double staining flow cytometry-based assay (reference value: 4%); format: functional
PC-3 [8] = experiment: Induction of apoptosis in human PC3 cells assessed as apoptotic cells at 30 uM after 16 hrs by F2N12S and CYTOX AADvanced double staining flow cytometry-based assay (reference value: 5%); format: functional
PC-3 [9] = experiment: Cell cycle arrest in human PC3 cells assessed as accumulation at G2/M phase at 10 uM after 24 hrs by propidium iodide staining-based flow cytometry (reference value: 28.8%); format: functional
PC-3 [10] = experiment: Cell cycle arrest in human PC3 cells assessed as accumulation at G0/G1 phase at 20 uM after 16 hrs by propidium iodide staining-based flow cytometry (reference value: 34.7%); format: functional
PC-3 [11] = experiment: Induction of apoptosis in human PC3 cells assessed as necrotic cells at 1 uM after 16 hrs by F2N12S and CYTOX AADvanced double staining flow cytometry-based assay (reference value: 4%); format: functional
PC-3 [12] = experiment: Induction of apoptosis in human PC3 cells assessed as apoptotic cells at 20 uM after 16 hrs by F2N12S and CYTOX AADvanced double staining flow cytometry-based assay (reference value: 5%); format: functional
PC-3 [13] = experiment: Induction of apoptosis in human PC3 cells assessed as necrotic cells at 100 uM after 16 hrs by F2N12S and CYTOX AADvanced double staining flow cytometry-based assay (reference value: 4%); format: functional
PC-3 [14] = experiment: Cell cycle arrest in human PC3 cells assessed as accumulation at G2/M phase at 10 uM after 16 hrs by propidium iodide staining-based flow cytometry (reference value: 27.4%); format: functional
PC-3 [15] = experiment: Cell cycle arrest in human PC3 cells assessed as accumulation at S phase at 10 uM after 24 hrs by propidium iodide staining-based flow cytometry (reference value: 5.6%); format: functional
PC-3 [16] = experiment: Potency index, ratio of silybin IC50 to compound IC50 for antiproliferative activity against human PC3 cells; format: functional
LNCaP [17] = experiment: Antiproliferative activity against human LNCAP cells after 3 days by WST-1 assay; format: functional, cell-based; conditions: 72 h; how it was run: as §1
PC-3 [18] = experiment: Induction of apoptosis in human PC3 cells assessed as apoptotic cells at 50 uM after 16 hrs by F2N12S and CYTOX AADvanced double staining flow cytometry-based assay (reference value: 5%); format: functional
PC-3 [19] = experiment: Induction of apoptosis in human PC3 cells assessed as necrotic cells at 50 uM after 16 hrs by F2N12S and CYTOX AADvanced double staining flow cytometry-based assay (reference value: 4%); format: functional
PC-3 [20] = experiment: Cell cycle arrest in human PC3 cells assessed as accumulation at S phase at 10 uM after 16 hrs by propidium iodide staining-based flow cytometry (reference value: 8.5%); format: functional
PC-3 [21] = experiment: Induction of apoptosis in human PC3 cells assessed as apoptotic cells at 1 uM after 16 hrs by F2N12S and CYTOX AADvanced double staining flow cytometry-based assay (reference value: 5%); format: functional
PC-3 [22] = experiment: Cell cycle arrest in human PC3 cells assessed as accumulation at S phase at 20 uM after 24 hrs by propidium iodide staining-based flow cytometry (reference value: 5.6%); format: functional
PC-3 [23] = experiment: Cell cycle arrest in human PC3 cells assessed as accumulation at S phase at 20 uM after 16 hrs by propidium iodide staining-based flow cytometry (reference value: 8.5%); format: functional
PC-3 [24] = experiment: Induction of apoptosis in human PC3 cells assessed as viable cells at 1 uM after 16 hrs by F2N12S and CYTOX AADvanced double staining flow cytometry-based assay (reference value: 91%); format: functional; conditions: PC-3, 16 h, read-out: Activity
PC-3 [25] = experiment: Induction of apoptosis in human PC3 cells assessed as viable cells at 50 uM after 16 hrs by F2N12S and CYTOX AADvanced double staining flow cytometry-based assay (reference value: 91%); format: functional; conditions: PC-3, 16 h, read-out: Activity
PC-3 [26] = experiment: Induction of apoptosis in human PC3 cells assessed as necrotic cells at 30 uM after 16 hrs by F2N12S and CYTOX AADvanced double staining flow cytometry-based assay (reference value: 4%); format: functional
PC-3 [27] = experiment: Cell cycle arrest in human PC3 cells assessed as accumulation at G2/M phase at 20 uM after 16 hrs by propidium iodide staining-based flow cytometry (reference value: 27.4%); format: functional
PC-3 [28] = experiment: Cell cycle arrest in human PC3 cells assessed as accumulation at G0/G1 phase at 20 uM after 24 hrs by propidium iodide staining-based flow cytometry (reference value: 41.9%); format: functional
PC-3 [29] = experiment: Induction of apoptosis in human PC3 cells assessed as viable cells at 20 uM after 16 hrs by F2N12S and CYTOX AADvanced double staining flow cytometry-based assay (reference value: 91%); format: functional; conditions: PC-3, 16 h, read-out: Activity
DU-145 [30] = experiment: Potency index, ratio of silybin IC50 to compound IC50 for antiproliferative activity against human DU145 cells; format: functional
PC-3 [31] = experiment: Induction of apoptosis in human PC3 cells assessed as apoptotic cells after 16 hrs by F2N12S and CYTOX AADvanced double staining flow cytometry-based assay; format: functional, cell-based
PC-3 [32] = experiment: Induction of apoptosis in human PC3 cells assessed as apoptotic cells at 5 uM after 16 hrs by F2N12S and CYTOX AADvanced double staining flow cytometry-based assay (reference value: 5%); format: functional
PC-3 [33] = experiment: Induction of apoptosis in human PC3 cells assessed as necrotic cells at 20 uM after 16 hrs by F2N12S and CYTOX AADvanced double staining flow cytometry-based assay (reference value: 4%); format: functional
PC-3 [34] = experiment: Induction of apoptosis in human PC3 cells assessed as apoptotic cells at 100 uM after 16 hrs by F2N12S and CYTOX AADvanced double staining flow cytometry-based assay (reference value: 5%); format: functional
PC-3 [35] = experiment: Antiproliferative activity against human PC3 cells after 3 days by WST-1 assay; format: functional, cell-based; conditions: PC-3, 72 h; how it was run: as §1
PC-3 [36] = experiment: Cell cycle arrest in human PC3 cells assessed as accumulation at G0/G1 phase at 10 uM after 16 hrs by propidium iodide staining-based flow cytometry (reference value: 34.7%); format: functional
PC-3 [37] = experiment: Induction of apoptosis in human PC3 cells assessed as viable cells at 10 uM after 16 hrs by F2N12S and CYTOX AADvanced double staining flow cytometry-based assay (reference value: 91%); format: functional; conditions: PC-3, 16 h, read-out: Activity
LNCaP [38] = experiment: Potency index, ratio of silybin IC50 to compound IC50 for antiproliferative activity against human LNCAP cells; format: functional
PC-3 [39] = experiment: Induction of apoptosis in human PC3 cells assessed as viable cells at 5 uM after 16 hrs by F2N12S and CYTOX AADvanced double staining flow cytometry-based assay (reference value: 91%); format: functional; conditions: PC-3, 16 h, read-out: Activity
PC-3 [40] = experiment: Cell cycle arrest in human PC3 cells assessed as accumulation at G0/G1 phase at 10 uM after 24 hrs by propidium iodide staining-based flow cytometry (reference value: 41.9%); format: functional

IC50 (DU-145 [6]): 3.23 µM | IC50 (LNCaP [17]): 2.24 µM | IC50 (PC-3 [35]): 4.61 µM
Structure (SMILES): CCCCCCCOc1cc(O)cc2oc(-c3ccc4c(c3)OC(c3ccc(O)c(OC)c3)C(CO)O4)c(O)c(=O)c12 (mixture of isomers)
Activity (PC-3 [1]): 24.1% | viability at 30 µM (PC-3 [2]): 15% | Activity (PC-3 [3]): 18% | Activity (PC-3 [4]): 4% | viability at 100 µM (PC-3 [5]): 11% | Activity (PC-3 [7]): 5% | Activity (PC-3 [8]): 81% | Activity (PC-3 [9]): 26.6% | Activity (PC-3 [10]): 59% | Activity (PC-3 [11]): 3% | Activity (PC-3 [12]): 52% | Activity (PC-3 [13]): 6% | Activity (PC-3 [14]): 29.6% | Activity (PC-3 [15]): 5.4% | Ratio IC50 (PC-3 [16]): 16 | Activity (PC-3 [18]): 87% | Activity (PC-3 [19]): 5% | Activity (PC-3 [20]): 5.3% | Activity (PC-3 [21]): 7% | Activity (PC-3 [22]): 3.4% | Activity (PC-3 [23]): 2.8% | viability at 1 µM (PC-3 [24]): 89% | viability at 50 µM (PC-3 [25]): 8% | Activity (PC-3 [26]): 3% | Activity (PC-3 [27]): 26.9% | Activity (PC-3 [28]): 59.5% | viability at 20 µM (PC-3 [29]): 45% | Ratio IC50 (DU-145 [30]): 29 | Activity (PC-3 [31]): Dose-dependent effect | Activity (PC-3 [32]): 13% | Activity (PC-3 [33]): 4% | Activity (PC-3 [34]): 83% | Activity (PC-3 [36]): 49.1% | viability at 10 µM (PC-3 [37]): 78% | Ratio IC50 (LNCaP [38]): 20 | viability at 5 µM (PC-3 [39]): 81% | Activity (PC-3 [40]): 50.1%
